The target of one series is Prostacyclin receptor (Homo sapiens, UniProt P43119). The series can be described thus: Displacement of [3H]Iloprost from human prostanoid IP receptor expressed in CHO cells after 30 mins by liquid scintillation counting. The class given is cell-based. A digest of the protocol: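 Membranes from CHO cells stably expressing hIP were incubated with 5.0 nM [³H]iloprost and graded compound concentrations in 50 mM Tris-HCl (1 mM EDTA, 10 mM MgCl₂, pH 7.5) for 30 min at room temperature. Filters (GF/B) were washed with ice-cold Tris/NaCl pH 7.5, dried 60 min at 60 °C, and counted. Nonspecific binding used excess unlabeled iloprost. Ki = IC50/(1+[L]/Kd).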
Sequence of Prostacyclin receptor (P43119 whole entry): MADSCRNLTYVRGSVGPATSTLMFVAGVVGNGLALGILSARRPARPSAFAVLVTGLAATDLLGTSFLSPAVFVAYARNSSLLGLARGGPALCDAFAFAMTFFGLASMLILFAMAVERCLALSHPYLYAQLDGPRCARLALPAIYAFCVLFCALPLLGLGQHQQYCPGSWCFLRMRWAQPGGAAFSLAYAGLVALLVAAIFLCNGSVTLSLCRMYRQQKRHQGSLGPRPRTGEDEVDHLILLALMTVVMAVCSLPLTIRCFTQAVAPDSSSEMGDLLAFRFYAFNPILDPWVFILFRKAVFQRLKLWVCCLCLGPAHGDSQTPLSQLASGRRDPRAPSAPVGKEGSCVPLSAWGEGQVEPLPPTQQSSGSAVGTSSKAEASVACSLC

The target of series [1] is T1, Prostaglandin D2 receptor (Mus musculus, UniProt P70263).
T1 sequence (P70263 whole entry): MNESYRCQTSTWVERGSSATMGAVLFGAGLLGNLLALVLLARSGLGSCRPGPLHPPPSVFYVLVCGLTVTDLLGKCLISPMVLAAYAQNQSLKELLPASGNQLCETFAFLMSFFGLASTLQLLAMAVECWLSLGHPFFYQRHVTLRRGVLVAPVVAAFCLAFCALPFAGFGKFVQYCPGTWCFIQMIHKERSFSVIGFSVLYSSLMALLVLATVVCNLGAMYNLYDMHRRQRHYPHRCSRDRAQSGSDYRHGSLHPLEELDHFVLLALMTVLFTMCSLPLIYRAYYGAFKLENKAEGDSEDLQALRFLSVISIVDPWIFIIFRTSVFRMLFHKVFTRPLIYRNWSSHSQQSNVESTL
The series can be described thus: Antagonist activity at mouse prostanoid DP receptor expressed in CHO cells assessed as inhibition of PGD2-induced intracellular cAMP production after 10 mins by enzyme immunoassay. The format is functional, cell-based. The gist of the method: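 CHO cells expressing mDP seeded at 1 × 10⁵ cells/well and grown 2 days. They were rinsed and preincubated ~10 min at 37 °C in MEM with 2 µM diclofenac, then ~10 min in assay medium (MEM, 0.1% BSA, 1 mM IBMX, 2 µM diclofenac). Compound plus 10 nM PGD₂ was added for 10 min at 37 °C. TCA stop, tri-n-octylamine/chloroform extraction, cAMP by EIA. IC50 taken from % of maximal cAMP rise without compound.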
In general terms: Changes in cAMP serve as a functional read-out for many G protein-coupled receptors.

Series [2] deals with T2, Prostaglandin D2 receptor (Homo sapiens, UniProt Q13258).
T2 sequence (Q13258 whole entry): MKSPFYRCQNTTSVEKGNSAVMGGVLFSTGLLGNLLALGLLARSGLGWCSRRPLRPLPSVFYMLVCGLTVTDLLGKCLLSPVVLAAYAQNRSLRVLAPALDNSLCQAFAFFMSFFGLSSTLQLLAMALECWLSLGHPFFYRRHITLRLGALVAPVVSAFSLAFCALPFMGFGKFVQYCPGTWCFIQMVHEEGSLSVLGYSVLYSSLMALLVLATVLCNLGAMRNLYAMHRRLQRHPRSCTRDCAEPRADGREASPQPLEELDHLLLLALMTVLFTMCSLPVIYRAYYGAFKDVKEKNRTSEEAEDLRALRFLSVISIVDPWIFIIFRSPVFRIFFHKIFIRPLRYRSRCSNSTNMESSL
The series can be described thus: Antagonist activity at prostanoid DP receptor in human platelet rich plasma assessed as inhibition of PGD2-induced intracellular cAMP production after 10 mins by enzyme immunoassay. The class given is functional, cell-based. Conditions: in the assay text read “after 15 mins” for “after 10 mins”. The gist of the method: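 Human PRP with EDTA (~10 mmol/L) was spun at 1500 G for 15 min. Platelets were resuspended in PPP at 5.0 × 10⁵/µL with IBMX (8 mmol/L final) and an EP3 antagonist, then held 5 min at 37 °C. Compound was added for 10 min at 37 °C, then PGD₂ (3 µmol/L final) for 15 min. TCA stop, tri-n-octylamine extraction, cAMP EIA. IC50 derived from inhibition ratio.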

The nature of series [3]: Kinetic solubility of the compound. Conditions: read-out: Kinetic_solubility. The class given is physicochemical.
The subject of the next series is Cavia porcellus. The series can be described thus: Inhibition of PGD2-induced vascular permeability in Hartley guinea pig conjunctiva at 0.1 mg/kg, po administered 1 hr before antigen challenge measured after 30 mins. The format is functional. A digest of the protocol:
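Guinea pigs (n = 8) were dosed orally 1 h before topical PGD₂ challenge (20 µL/eye). 5% Evans blue (1 mL/kg iv) was given immediately after challenge. After 30 min the conjunctiva was excised and dye extracted in DMF at 37 °C, with absorbance read at 620 nm. Dunnett's test versus control.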

Series [4] in a line: AUC (0 to infinity) in rat at 1 mg/kg, po administered as single dose. The format is ADME, organism-based. On the set-up: time infinity, dose 1 mg/kg, route oral. Conditions: plasma. The gist of the method:
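Fasted male rats (n = 3) given a single oral dose of 1 mg/kg in 0.5% MC. Heparinized jugular vein blood sampled pre-dose and at 15, 30 min and 1, 2, 4, 6, 8, 24 h. Plasma separated by centrifugation at 4 °C and kept at -80 °C. AUC derived from the plasma concentration–time profile.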

Series [5] is described as follows: AUC (0 to infinity) in rat at 1 mg/kg, iv administered as single dose. The format is ADME, organism-based. On the set-up: time infinity, dose 1 mg/kg, route intravenous. Conditions: plasma. A digest of the protocol: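 Single IV dose of 1 mg/kg to fasted male rats (n = 3). Vehicle: 30% HP-b-CD containing 5% DMSO with NaHCO3 (1 eq). Jugular vein blood taken in heparinized syringe pre-dose and at 5, 15, 30 min and 1, 2, 4, 6, 8, 24 h. Plasma obtained by centrifugation at 4 °C and stored at -80 °C. AUC derived from the plasma concentration–time course.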

Series [6] can be described thus: Cmax in rat at 1 mg/kg, po administered as single dose. The class given is ADME, organism-based. More on the design: dose 1 mg/kg, route oral. Conditions: in vivo. The gist of the method: (§1)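 Fasted male rats (n = 3) received a single oral 1 mg/kg dose in 0.5% methylcellulose. Jugular blood was drawn into heparin before dosing and at 15, 30 min and 1, 2, 4, 6, 8, 24 h. Plasma was separated at 4 °C. Parameters came from the plasma concentration-time course.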

A short description of series [7]: Total clearance in rat at 1 mg/kg, iv administered as single dose. The format is ADME, organism-based. More on the design: dose 1 mg/kg, route intravenous. Conditions: in vivo. A digest of the protocol: (§2)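 Fasted male rats (n = 3) received a single 1 mg/kg iv dose in 30% HP-β-CD with 5% DMSO and 1 eq NaHCO₃. Jugular blood was drawn into heparin before dosing and at 5, 15, 30 min and 1, 2, 4, 6, 8, 24 h. Plasma was obtained by centrifugation at 4 °C. Parameters came from the plasma concentration-time course.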

Series [8] is described as follows: Half life in rat at 1 mg/kg, iv administered as single dose. The format is ADME, organism-based. On the set-up: dose 1 mg/kg, route intravenous. Conditions: in vivo. A digest of the protocol: as §2
Series [9] can be described thus: Half life in rat at 1 mg/kg, po administered as single dose. On the set-up: dose 1 mg/kg, route oral. Conditions: in vivo. The format is ADME, organism-based. A digest of the protocol: as §1
Series [10] can be described thus: Volume of distribution at steady state in rat at 1 mg/kg, iv administered as single dose. Conditions: in vivo, read-out: Vdss. The format is ADME, organism-based. On the set-up: dose 1 mg/kg, route intravenous. A digest of the protocol: as §2
Series [11] is described as follows: Oral bioavailability in rat at 1 mg/kg administered as single dose. The class given is ADME, organism-based. Conditions: in vivo. The gist of the method: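 Fasted male rats (n = 3) were given 1 mg/kg orally in 0.5% methylcellulose and 1 mg/kg iv in 30% HP-β-CD/5% DMSO/NaHCO₃, each as a single dose. Plasma from serial jugular samples was analysed. Bioavailability was derived from oral versus iv exposure, corrected for dose (D_po, D_iv).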

Values after ≈ are worked out from the molar mass of the structure shown.

On to `Cc1cc(OC[C@@H]2CN(C)c3ccccc3O2)cc(C)c1C(=O)Nc1cc(C(C)(C)C(=O)O)ccc1Cl`, for which, on Prostacyclin receptor, the Ki (as a rule, the equilibrium dissociation constant of an inhibitor or competing ligand from its target) was over 10000 nM. Also, the figures for the IC50 in [1] and in series [2] were 0.7 nM and 8.1 nM, respectively. For the same molecule, the solubility kinetic in series [3] is 0.49 mg/mL (≈ 937 µM). Further, at 0.1 mg/kg the inhibition in vivo in the series on Cavia porcellus was 58%. For the same molecule, the AUC(0-inf) (commonly the area under the concentration-time curve extrapolated to infinity) is 8.28 µg·h/mL in series [4] and 9.52 µg·h/mL in series [5]. Further, the Cmax (usually the maximum level reached in the sampled fluid or tissue) in [6] stood at 1.67 µg/mL. Moreover, the clearance – broadly, the volume of plasma or blood freed of the substance per unit of time – in series [7] worked out at 0.108 L/h/kg. Also, the half-life (usually the time in which the quantity being followed falls by half) in series [8] is 6.5 h; in [9] it was 5.6 h. For the same molecule, in series [10], the Vd stood at 0.669 L/kg. Further, the bioavailability – broadly, the share of a dose that reaches the circulation, judged against a reference dose that is usually intravenous – in [11] is 87%.

Values taken from ChEMBL document CHEMBL1914355, “Discovery of new orally active prostaglandin D2 receptor antagonists” (Bioorg Med Chem, 2011).
